Experimental data taken from ChEMBL document CHEMBL1152428 (Bioorg Med Chem, 2009).
Calls of active or inactive are those of the source. The rule behind the calls is not given here.

Columns and labels:
[1] = target: Cyclin-dependent kinase 1 (Saccharomyces cerevisiae S288c) (UniProt P00546); test: Binding affinity to Saccharomyces cerevisiae Cdc28
Procedure, shortened: (§1)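 Budding yeast grown to OD600 ~2 were lysed under 2.5 kbar pressure in breaking buffer (25 mM Tris pH 7.4, 100 mM NaCl, 0.2% Triton X100, phosphatase and protease inhibitors) and clarified. The lysate was incubated with Sepharose matrices carrying linker-attached drug (3 µmol/ml resin), methyl control or ethanolamine-blocked beads. Bound proteins were eluted in Laemmli buffer and analysed by SDS–PAGE with silver staining or western blot.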

[2] = Inhibition of Marthasterias glacialis CDK1/cyclin B after 30 mins by scintillation counting
[3] = target: Glycogen synthase kinase-3 (Sus scrofa, UniProt B2LUN4+I6LNT8); test: Inhibition of pig brain GSK3alpha/beta after 30 mins by scintillation counting
[4] = Inhibition of histidine6-tagged Plasmodium falciparum recombinant GSK3 expressed in Escherichia coli by scintillation counting
[5] = target: Cyclin-dependent kinase 5/CDK5 activator 1 (Homo sapiens, UniProt Q00535); test: Inhibition of GST-fused recombinant CDK5/p25 expressed in Escherichia coli after 30 mins by scintillation counting
Chain of Cyclin-dependent kinase 5/CDK5 activator 1 (Q00535 whole entry, the tested form may be a part): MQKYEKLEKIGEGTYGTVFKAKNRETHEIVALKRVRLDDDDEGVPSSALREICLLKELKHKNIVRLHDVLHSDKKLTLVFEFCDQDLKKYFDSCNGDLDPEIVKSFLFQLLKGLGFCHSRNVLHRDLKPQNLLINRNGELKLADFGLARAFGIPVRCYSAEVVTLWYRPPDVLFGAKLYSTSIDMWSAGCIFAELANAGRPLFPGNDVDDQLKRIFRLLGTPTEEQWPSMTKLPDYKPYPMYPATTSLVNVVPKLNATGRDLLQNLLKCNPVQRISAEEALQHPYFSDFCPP
Chain of Cyclin-dependent kinase 5/CDK5 activator 1 (Q15078 whole entry, further chain, the tested form may be a part): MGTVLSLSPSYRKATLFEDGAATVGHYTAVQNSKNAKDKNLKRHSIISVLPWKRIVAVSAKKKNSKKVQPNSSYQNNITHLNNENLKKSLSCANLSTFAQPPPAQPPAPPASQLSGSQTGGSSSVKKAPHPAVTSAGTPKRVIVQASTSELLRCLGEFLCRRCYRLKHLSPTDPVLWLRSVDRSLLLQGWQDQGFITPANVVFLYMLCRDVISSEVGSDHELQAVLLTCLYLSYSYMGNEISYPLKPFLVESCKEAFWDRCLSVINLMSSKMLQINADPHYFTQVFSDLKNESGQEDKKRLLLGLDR

[6] = target: Cyclin-dependent kinase 1 (Saccharomyces cerevisiae S288c, UniProt P00546); test: Inhibition of hemagglutininin-tagged Saccharomyces cerevisiae MNY629 Cdc28/Clb2
Chain of Cyclin-dependent kinase 1 (P00546 whole entry): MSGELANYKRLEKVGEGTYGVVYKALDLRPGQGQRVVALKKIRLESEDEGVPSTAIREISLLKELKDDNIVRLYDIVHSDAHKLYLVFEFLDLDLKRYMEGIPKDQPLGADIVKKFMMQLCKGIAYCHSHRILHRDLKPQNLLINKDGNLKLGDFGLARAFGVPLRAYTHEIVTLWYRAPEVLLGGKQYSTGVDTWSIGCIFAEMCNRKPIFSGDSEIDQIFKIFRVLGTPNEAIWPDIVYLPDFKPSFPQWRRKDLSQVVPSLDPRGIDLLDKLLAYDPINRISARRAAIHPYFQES
Procedure, shortened: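 Cdc28/Clb2-HA was immunoprecipitated from strain MNY629 extracts with anti-HA and protein A/G agarose. Kinase reactions ran 30 min at 30 °C with histone H1, 15 µmol/l [γ-33P]ATP (stock) and varying drug concentrations in buffer C (25 mM MOPS pH 7.2, 15 mM MgCl2, 5 mM EGTA, 1 mM DTT, phosphatase inhibitors). Products were spotted on P81 paper, washed in 1% phosphoric acid and counted by scintillation. IC50 was taken from the dose–response curve.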

[7] = target: Cyclin-dependent protein kinase PHO85 (Saccharomyces cerevisiae S288c) (UniProt P17157); test: Binding affinity to Saccharomyces cerevisiae Pho85; procedure, shortened: as §1
Chain of Cyclin-dependent protein kinase PHO85 (Saccharomyces cerevisiae S288c) (P17157 whole entry): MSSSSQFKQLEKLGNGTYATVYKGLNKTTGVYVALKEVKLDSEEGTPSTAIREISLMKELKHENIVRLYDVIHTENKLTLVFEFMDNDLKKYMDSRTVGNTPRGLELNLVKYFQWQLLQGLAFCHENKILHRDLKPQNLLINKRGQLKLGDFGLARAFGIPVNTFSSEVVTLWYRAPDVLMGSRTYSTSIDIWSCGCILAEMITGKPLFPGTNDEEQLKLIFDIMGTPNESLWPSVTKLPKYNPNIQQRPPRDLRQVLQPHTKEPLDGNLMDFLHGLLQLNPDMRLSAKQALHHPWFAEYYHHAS

[8] = target: Cyclin-dependent protein kinase PHO85 (Saccharomyces cerevisiae S288c) (UniProt P17157); test: Inhibition of Saccharomyces cerevisiae YRP1 Pho85 assessed as induction of nuclear localization of GFP-tagged transcription factor Pho4 at 250 uM after 3 hrs by fluorescence microscopy
Procedure, shortened: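 The drug-sensitized strain YRP1 (snq2Δ pdr5Δ erg6Δ) carried a Pho4-GFP plasmid. Cells were grown overnight without uracil, diluted to OD600 0.5 and treated with 250 µM drug, with methanol as vehicle. After 3 h, GFP localization was examined by fluorescence microscopy (excitation 455–495 nm).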

[9] = tested on: Saccharomyces cerevisiae; test: Growth inhibition of drug-sensitized Saccharomyces cerevisiae YRP1 assessed as growth deffect; format: functional, organism-based
Procedure, shortened: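 Growth defect of the drug-sensitized YRP1 strain (snq2Δ pdr5Δ erg6Δ) was scored on agar plates by halo assay.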

Chain of Cyclin-dependent kinase 1 (Saccharomyces cerevisiae S288c) (P00546 2-298 limits assumed): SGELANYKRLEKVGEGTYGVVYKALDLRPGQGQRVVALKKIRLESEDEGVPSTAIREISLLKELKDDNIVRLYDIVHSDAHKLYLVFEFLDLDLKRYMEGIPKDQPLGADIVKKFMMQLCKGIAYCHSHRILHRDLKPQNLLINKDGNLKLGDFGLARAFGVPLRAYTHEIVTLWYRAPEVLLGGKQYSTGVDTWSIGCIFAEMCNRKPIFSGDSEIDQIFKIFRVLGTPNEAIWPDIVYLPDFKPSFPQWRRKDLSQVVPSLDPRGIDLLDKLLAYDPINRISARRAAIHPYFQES

Activity [1] | IC50 [2] | IC50 [3] | IC50 [4] | IC50 [5] | IC50 [6] | Activity [7] | Activity [8] | SMILES | growth inhibition (GI) [9]
inactive | 140 µM | > 200 µM | > 100 µM | 160 µM | > 33 µM | inactive | – | CCCCc1c(-c2ccc(O)cc2)n(C)c2nccnc12 [N-METHYL-ALOISINE A] | –
– | 6.7 µM | 5.8 µM | – | > 10 µM | – | – | – | CCCCc1c(-c2ccc(O)c(-c3cn(CCOCCOCCN)nn3)c2)[nH]c2nccnc12 | –
– | – | 0.65 µM | 5.5 µM | – | 2.5 µM | – | Active | CCCCc1c(-c2ccc(O)cc2)[nH]c2nccnc12 [ALOISINE A] | inactive
– | 100 µM | 45 µM | – | 50 µM | – | – | – | CCCCc1c(-c2ccc(OCCOCCOCCN)cc2)n(C)c2nccnc12 | –
– | 0.23 µM | 0.34 µM | – | 0.66 µM | – | – | – | CCCCc1c(-c2ccc(OCCOCCOCCN)cc2)[nH]c2nccnc12 | –
– | > 10 µM | > 10 µM | – | > 10 µM | – | – | – | CCCCc1c(-c2ccc(O)c(-c3cn(CCOCCOCCN)nn3)c2)n(C)c2nccnc12 | –
